The values that follow come from ChEMBL document CHEMBL1151771, “Lanostane-type triterpenes from the mushroom Astraeus pteridis with antituberculosis activity” (J Nat Prod, 2008).

Values after ≈ are worked out from the molar mass of the structure shown.

Data set [1] concerns Vero. Briefly: Cytotoxicity against african green monkey Vero cells upto 100 uM. The class given is cell-based. The conditions noted are these: chlorocebus sabaeus. The essentials: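 Vero cells (ATCC CCL-81) tested with a nonradioactive cell proliferation (CellTiter 96) assay. IC50 taken as the reciprocal dilution giving 50% inhibition of Vero cells.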
Data set [2] relates to Mycobacterium tuberculosis. Briefly: Antimicrobial activity against Mycobacterium tuberculosis H37Rv by Alamar blue assay. The format is functional. The method in brief:
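M. tuberculosis H37Rv (ATCC27294) in microplate Alamar Blue assay, fluorescence read-out. MIC taken as lowest concentration giving 90% fluorescence reduction relative to controls. Rifampin run in each test as positive quality control.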
For orientation: Alamar Blue is a resazurin reagent that responds to reducing activity.

As usually defined, the MIC is the least concentration at which growth counts as inhibited. For the compound `C[C@H]([C@@H]1CC[C@H](C)C(=O)O1)[C@H]1CC[C@@]2(C)C3=C(CC[C@]12C)[C@@]1(C)CC[C@@H](O)C(C)(C)[C@@H]1CC3`, the Activity entry in data set [1] is recorded as “Non-toxic”. Also, the MIC in data set [2] came to 58 µg/mL (≈ 127 µM).

For `C[C@H]([C@@H]1CC[C@H](C)[C@@H](O)O1)[C@H]1CC[C@@]2(C)C3=C(CC[C@]12C)[C@@]1(C)CC[C@@H](O)C(C)(C)[C@@H]1CC3`, in data set [1], the Activity entry was “Non-toxic”. In addition, 34 µg/mL (≈ 74.1 µM) was the least that counted as inhibitory in data set [2] (MIC).

Consider `C[C@H]([C@@H]1CC[C@H](C)C(=O)O1)[C@H]1CC[C@@]2(C)C3=C(CC[C@]12C)[C@@]1(C)CCC(=O)C(C)(C)[C@@H]1CC3` [ASTRAHYGRONE], for which the Activity result in data set [1] is reported as “Non-toxic”. The compound further showed an MIC in data set [2] of 64 µg/mL (≈ 141 µM).

For `C[C@H]([C@@H]1CC[C@H](C)[C@@H](O)O1)[C@H]1CC[C@@]2(C)C3=C(CC[C@]12C)[C@@]1(C)CC[C@H](O)C(C)(C)[C@@H]1CC3` [ASTRAPTERIDIOL], the Activity entry in data set [1] is “Non-toxic”. The same compound registered an MIC in data set [2] of over 64 µg/mL.

In the case of `C[C@H]([C@@H]1CC[C@H](C)[C@@H](O)O1)[C@H]1CC[C@@]2(C)C3=C(CC[C@]12C)[C@@]1(C)CCC(=O)C(C)(C)[C@@H]1CC3` [ASTRAPTERIDONE], the Activity entry in data set [1] is “Non-toxic”. This compound also showed an MIC in data set [2] of over 64 µg/mL.
